Experimental findings from ChEMBL document CHEMBL3351639, “Fluorinated analogues of marsanidine, a highly α2-AR/imidazoline I1 binding site-selective hypotensive agent. Synthesis and biological activities” (Eur J Med Chem, 2014) are described below.

One may read the Ki as the dissociation constant of the complex between target and ligand, obtained from inhibition or displacement. Read a high Ki as weaker binding. A word on the IC50: it is the concentration needed to halve the response being measured. Low readings indicate inhibition by little substance, high ones a need for much substance.

For data set [1], the system named is Rattus norvegicus. Kind of data set: Cardiovascular activity in anesthetized Wistar rat assessed as time required for maximal reduction in heart rate at 0.1 mg/kg, iv measured during 60 mins post dose. Type of data set: functional. Summed up: (§1)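 Male Wistar rats (200–290 g) anaesthetized with thiopental 70 mg/kg i.p., maintained at 30 µg/kg/min; body temperature 36–37 °C. Carotid catheter recorded MAP and HR; jugular catheter for infusion. After 40 min of saline/thiopental infusion (1.2 ml/h), 0.1 mg/kg given as i.v. bolus (time 0). Signals sampled at 100 Hz. Maximal change from time 0 over 60 min, and its time, recorded. Saline vehicle control; n = 4–5.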

A short description of data set [2]: Displacement of […] from imidazoline I2 receptor in Sprague-Dawley rat kidney membranes after 45 mins by liquid scintillation counting. The class given is cell membranes, Membrane. On the technique in general: Loss of bound radioactivity is the signal in a displacement assay; it reports binding, not function.
Data set [3] has as its system Rattus norvegicus. Description: Hypertensive activity in anesthetized Wistar rat assessed as maximal increase in mean arterial blood pressure at 0.1 mg/kg, iv measured during 60 mins post dose. Type of data set: organism-based. Details: dose 0.1 mg/kg, route intravenous. To be noted: in vivo, 1 h. In short, it runs like this: as §1
For data set [4], the target named is T1, Adrenergic receptor alpha-2 (Rattus norvegicus, UniProt P22086+P19328+P22909).
T1 sequence (P22086 whole entry): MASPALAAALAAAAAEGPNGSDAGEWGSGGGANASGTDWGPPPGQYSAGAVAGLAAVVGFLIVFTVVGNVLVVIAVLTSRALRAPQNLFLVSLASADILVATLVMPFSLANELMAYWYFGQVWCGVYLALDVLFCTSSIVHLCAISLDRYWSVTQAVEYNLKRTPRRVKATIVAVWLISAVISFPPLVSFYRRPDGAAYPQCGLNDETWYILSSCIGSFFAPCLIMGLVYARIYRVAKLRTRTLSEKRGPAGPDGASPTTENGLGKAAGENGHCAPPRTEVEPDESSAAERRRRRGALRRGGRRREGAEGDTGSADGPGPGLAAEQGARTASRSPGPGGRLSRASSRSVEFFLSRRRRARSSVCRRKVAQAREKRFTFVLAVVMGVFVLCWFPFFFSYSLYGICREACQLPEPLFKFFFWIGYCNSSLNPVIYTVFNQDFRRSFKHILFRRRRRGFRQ
T1 sequence (P19328 whole entry): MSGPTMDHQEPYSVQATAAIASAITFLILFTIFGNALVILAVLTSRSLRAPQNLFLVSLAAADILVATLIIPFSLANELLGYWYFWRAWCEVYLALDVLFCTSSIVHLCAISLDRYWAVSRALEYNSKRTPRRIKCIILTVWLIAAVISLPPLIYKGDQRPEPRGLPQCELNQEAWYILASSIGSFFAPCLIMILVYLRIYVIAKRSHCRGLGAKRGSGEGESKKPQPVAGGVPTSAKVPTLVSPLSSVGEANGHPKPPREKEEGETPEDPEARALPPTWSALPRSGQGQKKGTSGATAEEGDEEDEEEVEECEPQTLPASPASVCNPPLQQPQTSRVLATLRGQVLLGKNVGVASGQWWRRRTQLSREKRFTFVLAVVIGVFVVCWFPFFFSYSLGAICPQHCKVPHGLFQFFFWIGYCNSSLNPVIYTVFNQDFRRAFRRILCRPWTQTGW
T1 sequence (P22909 whole entry): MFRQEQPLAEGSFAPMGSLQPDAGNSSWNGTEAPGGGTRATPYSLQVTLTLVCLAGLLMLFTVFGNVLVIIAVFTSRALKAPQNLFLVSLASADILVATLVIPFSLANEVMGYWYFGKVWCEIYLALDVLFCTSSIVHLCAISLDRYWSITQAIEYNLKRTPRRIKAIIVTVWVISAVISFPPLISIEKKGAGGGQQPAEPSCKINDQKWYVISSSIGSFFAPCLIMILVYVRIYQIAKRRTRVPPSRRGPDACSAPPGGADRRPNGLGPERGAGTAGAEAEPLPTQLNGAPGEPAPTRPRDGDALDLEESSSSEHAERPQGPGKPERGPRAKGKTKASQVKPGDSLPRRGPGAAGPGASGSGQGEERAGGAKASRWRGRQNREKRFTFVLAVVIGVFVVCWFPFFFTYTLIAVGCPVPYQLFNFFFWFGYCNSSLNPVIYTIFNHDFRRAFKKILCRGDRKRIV
Kind of data set: Displacement of [3H]RX821002 from alpha2-adrenoceptor in Sprague-Dawley rat brain membranes after 45 mins by liquid scintillation counting. Type of data set: cell membranes, Membrane. Summed up: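 Crude P2 membranes from brains of male Sprague-Dawley rats (250–280 g), 0.2–0.3 mg protein. Radioligand 1 nM [3H]RX821002 (α2) or [3H]prazosin (α1); 11 concentrations of compound, 0.1 nM–100 µM. Non-specific binding: 10 µM rauwolscine (α2) or 10 µM phenylephrine (α1). Triplicate incubation, RT, 45 min. PEI-soaked glass-fibre filtration, then scintillation counting. Ki by Cheng-Prusoff; 3–4 experiments, or one for low-affinity compounds.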

In data set [5] the test system is Rattus norvegicus. Kind of data set: Hypertensive activity in anesthetized Wistar rat assessed as time required for maximal increase in mean arterial blood pressure at 0.1 mg/kg, iv measured during 60 mins post dose. The class given is organism-based. Details: dose 0.1 mg/kg, route intravenous. To be noted: in vivo, 1 h. In short, it runs like this: as §1
The target of data set [6] is Nischarin (Rattus norvegicus, UniProt Q4G017). Kind of data set: Displacement of […] from imidazoline I1 receptor in Sprague-Dawley rat kidney membranes after 45 mins by liquid scintillation counting. The class given is cell membranes, Membrane.
Nischarin, sequence (Q4G017 whole entry): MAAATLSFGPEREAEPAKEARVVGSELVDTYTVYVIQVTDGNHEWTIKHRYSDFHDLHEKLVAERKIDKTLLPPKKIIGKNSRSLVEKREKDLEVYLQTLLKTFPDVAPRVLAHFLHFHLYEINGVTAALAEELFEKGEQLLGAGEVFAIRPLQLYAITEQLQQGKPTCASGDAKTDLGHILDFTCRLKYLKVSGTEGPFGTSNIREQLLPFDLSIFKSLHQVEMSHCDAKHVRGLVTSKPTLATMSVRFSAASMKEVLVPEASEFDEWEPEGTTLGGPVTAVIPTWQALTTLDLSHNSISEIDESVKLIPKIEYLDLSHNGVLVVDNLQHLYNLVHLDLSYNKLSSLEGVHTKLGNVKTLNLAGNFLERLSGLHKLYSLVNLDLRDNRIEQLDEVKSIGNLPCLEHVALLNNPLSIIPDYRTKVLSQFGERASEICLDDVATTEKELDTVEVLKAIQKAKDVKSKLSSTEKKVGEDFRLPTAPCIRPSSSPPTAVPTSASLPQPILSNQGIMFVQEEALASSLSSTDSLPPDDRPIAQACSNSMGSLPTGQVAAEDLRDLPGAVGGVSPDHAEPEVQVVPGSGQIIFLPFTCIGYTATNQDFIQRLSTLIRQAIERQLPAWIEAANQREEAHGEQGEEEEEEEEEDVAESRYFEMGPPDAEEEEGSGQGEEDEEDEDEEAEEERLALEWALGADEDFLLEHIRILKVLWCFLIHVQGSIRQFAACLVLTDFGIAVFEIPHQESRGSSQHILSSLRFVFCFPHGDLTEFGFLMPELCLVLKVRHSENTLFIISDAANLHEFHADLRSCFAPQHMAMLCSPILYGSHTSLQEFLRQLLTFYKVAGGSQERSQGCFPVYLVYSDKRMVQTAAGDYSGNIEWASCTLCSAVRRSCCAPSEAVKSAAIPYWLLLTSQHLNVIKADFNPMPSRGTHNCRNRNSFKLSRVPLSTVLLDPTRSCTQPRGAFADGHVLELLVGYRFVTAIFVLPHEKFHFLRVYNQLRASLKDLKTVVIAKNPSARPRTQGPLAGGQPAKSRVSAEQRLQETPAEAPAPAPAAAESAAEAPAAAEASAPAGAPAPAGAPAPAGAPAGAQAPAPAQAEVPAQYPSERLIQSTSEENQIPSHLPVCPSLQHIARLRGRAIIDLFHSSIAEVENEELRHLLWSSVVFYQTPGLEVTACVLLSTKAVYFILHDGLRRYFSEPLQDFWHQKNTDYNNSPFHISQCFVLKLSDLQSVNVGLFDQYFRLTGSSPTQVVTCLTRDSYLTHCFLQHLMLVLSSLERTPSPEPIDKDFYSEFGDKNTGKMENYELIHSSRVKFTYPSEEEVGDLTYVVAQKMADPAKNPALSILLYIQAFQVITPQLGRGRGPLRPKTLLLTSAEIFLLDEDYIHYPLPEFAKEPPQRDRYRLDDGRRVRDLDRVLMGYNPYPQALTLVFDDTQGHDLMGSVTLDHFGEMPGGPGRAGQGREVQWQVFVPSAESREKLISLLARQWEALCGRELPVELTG

Take `Fc1ccc2cnn(CC3=NCCN3)c2c1`: the Time in data set [1] came to 5 min; in data set [5] it was 4 min. Moreover, the Ki turned out to be 8.19 nM in data set [2] and 29.73 nM in data set [4]. Moreover, the Activity in data set [3] stood at 23.6 mmHg. This compound also displayed an IC50 in data set [6] of 33500 nM.
Consider `Fc1ccc2cnn(N=C3NCCN3)c2c1`, for which the figures for the Time in data set [1] and in data set [5] were 2 min and 3 min, respectively. Moreover, the inhibitory constant (Ki) in data set [2] came to 22000 nM; in data set [4] it was 26.2 nM. The Activity in data set [3] is recorded as 24.8 mmHg. The compound further returned a concentration for half-maximal inhibition (IC50) in data set [6] of 20700 nM.
Regarding `Fc1cccc2cnn(N=C3NCCN3)c12`, the Time in data set [1] is 10 min; in data set [5] it was 4 min. In addition, the figures for the Ki in data set [2] and in data set [4] were 349000 nM and 30.97 nM, respectively. Moreover, the Activity in data set [3] turned out to be 21.1 mmHg. In addition, the IC50 in data set [6] was found to be 7740 nM.
Take `Fc1ccc2c(cnn2CC2=NCCN2)c1`: the figures for the Time in data set [1] and in data set [5] were 38 min and 2 min, respectively. The Ki was found to be 10.4 nM in data set [2] and 32.17 nM in data set [4]. Also, the Activity in data set [3] worked out at 0.8 mmHg. In data set [6], this compound yielded an IC50 of 2420 nM.
Take `Fc1ccc2c(cnn2N=C2NCCN2)c1`: the Time is listed as 5 min in data set [1] and 2 min in data set [5]. The Ki in data set [2] amounted to 5700 nM; in data set [4], 64.33 nM. Further, in data set [3], the Activity was 14.6 mmHg. The IC50 in data set [6] was 91.6 nM.
